The record followed here is ChEMBL document CHEMBL1125042, “Hypolipidemic activity of rifamycin derivatives” (J Med Chem, 1990).

In brackets after ≈: the same amount, converted by molar mass.

Type in all cases: functional
Assay [1] is filed under the species Rattus norvegicus. Nature of the assay: Hypolipidemic activity was determined in male rats, and high-density lipoprotein level was determined. An outline of the steps: (§1)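 Male Wistar rats (200–230 g), eight per group, were dosed orally in PEG 400 at 8 a.m. for 4 days, plus a second dose at 4 p.m. on day 4. Rats were fasted 16 h and killed 16 h after the last dose. Sera from pairs of rats were pooled. LDL (up to 1.040 g/cm³) was separated by ultracentrifugation and the HDL infranatant taken. Cholesterol was measured enzymatically. Results are % versus vehicle control, mean ± SEM of four pools, Student's t test.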

The species named for assay [2] is Rattus norvegicus. Nature of the assay: Hypolipidemic activity was determined in male rats, and low-density lipoprotein level was determined. The method in brief: as §1
Assay [3] relates to Staphylococcus aureus. Nature of the assay: Antibacterial activity against Staphylococcus aureus 10B. The method in brief: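 Agar dilution on DST agar with 2-fold drug dilutions. Inoculum of 10⁴ viable S. aureus 10B was taken from liquid-nitrogen stock, thawed 30 min and not subcultured. It was applied by multipoint replicator and incubated overnight at 37 °C. MIC is the lowest concentration inhibiting growth relative to control cultures.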

The species named for assay [4] is Rattus norvegicus. Kind of assay: Compound was tested for hypolipidemic activity in male rats, cholesterol was determined in serum. An outline of the steps: as §1

In general, MIC refers to the smallest concentration in the dilution series that meets the test's criterion for growth inhibition. The low end stands for greater potency, the high end for weaker potency. For the compound `COc1c(C)c2c3c4c1C(=O)C(=C(N1CCN(Cc5c(C)cc(C)cc5C)CC1)C4=O)NC(=O)/C(C)=C\C=C\C(C)C(O)C(C)C(O)C(C)C(OC(C)=O)C(C)C(OC)/C=C/OC(C)(O2)C3=O` (centres undefined), the Activity in assay [1] was -6%; in assay [2], 1%; in assay [4] it was -4%. This compound registered an MIC in assay [3] of 1 mg/L (≈ 1.08 µM).
